The values below come from ChEMBL document CHEMBL1140079, “Discovery of orally bioavailable cathepsin S inhibitors for the reversal of neuropathic pain” (J Med Chem, 2008).

In data set [1] the target is Cathepsin S (Homo sapiens, UniProt P25774). The data set can be described thus: Inhibition of human recombinant cathepsin S by fluorescence assay. In outline:
(§1)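 Recombinant human enzymes in a fluorescence assay; substrate Z-Phe-Arg-MCA for cathepsins K and L, Z-Leu-Leu-Arg-MCA for cathepsin S. Means of two experiments, each run in duplicate; individual points within a 2-fold range of each other.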

Data set [2] has as its target Procathepsin L (Homo sapiens, UniProt P07711). Briefly: Inhibition of human recombinant cathepsin L by fluorescence assay. In outline:
as §1

For data set [3], the target named is T1, Cathepsin K (Homo sapiens, UniProt P43235).
T1 sequence (P43235 whole entry): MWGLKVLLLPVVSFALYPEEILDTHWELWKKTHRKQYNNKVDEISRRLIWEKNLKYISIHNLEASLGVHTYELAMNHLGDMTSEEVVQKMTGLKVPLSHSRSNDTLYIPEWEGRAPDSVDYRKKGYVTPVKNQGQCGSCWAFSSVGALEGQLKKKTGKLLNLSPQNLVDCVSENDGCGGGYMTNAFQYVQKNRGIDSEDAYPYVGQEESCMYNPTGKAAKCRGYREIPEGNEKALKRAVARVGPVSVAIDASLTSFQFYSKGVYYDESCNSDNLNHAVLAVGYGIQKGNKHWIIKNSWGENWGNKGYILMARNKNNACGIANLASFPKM
Briefly: Inhibition of human recombinant cathepsin K by fluorescence assay. In outline:
as §1

Data set [4] is described as follows: Genotoxicity in liver S9 fraction by Ames test. It counts as toxicity, subcellular. The method in brief:
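Standard Ames test run with liver S9 enzyme.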
On the technique in general: The Ames test uses bacterial strains that need an amino acid and regain growth without it when mutated back.

Data set [5] is described as follows: Inhibition of rat cathepsin S cysteine 137 mutant by fluorescence assay. In outline: (§2)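 Recombinant rat cathepsins K, L, S (137Gly and 137Cys forms) and mouse cathepsin S in a fluorescence assay. Substrates: Z-Phe-Arg-MCA for K and L, Z-Leu-Leu-Arg-MCA for S. IC50 reported as means ± SD of three experiments.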
Data set [6] addresses Cytochrome P450 2D6 (Homo sapiens, UniProt P10635). Briefly: Inhibition of CYP2D6 at 10 uM. It counts as ADME. In outline:
(§3)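 Tested against a panel of cytochrome P450 enzymes at a maximum concentration of 10 µM.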

For data set [7], the target named is Cathepsin S (Mus musculus, UniProt O70370). The data set can be described thus: Inhibition of mouse cathepsin S by fluorescence assay. In outline: as §2
The test system of data set [8] is Rattus norvegicus. The data set can be described thus: Reversal of neuropathic mechanical hyperalgesia in Wistar rat sciatic nerve ligation model with cathepsin S glycine 137 mutation at 100 mg/kg, po. Format: functional. The method in brief:
(§4)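 Partial sciatic nerve ligation in Wistar rats genotyped as 137Gly cathepsin S, with established mechanical hyperalgesia. Oral dosing in 0.5% methylcellulose/water; repeat regimen twice daily for 5 days, paw withdrawal thresholds 3 h post-dose. 6 animals/group; % reversal of hyperalgesia, mean ± SEM; ANOVA with Tukey's HSD versus vehicle.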

The nature of data set [9]: Volume of distribution in Sprague-Dawley rat at 1 mg/kg, iv and 3 mg/kg, po by LC/MS analysis. Format: ADME, organism-based. The following applies: in vivo. In outline: (§5)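 Male Sprague-Dawley rats dosed orally at 3 mg/kg as a suspension and intravenously at 1 mg/kg as a bolus. Plasma levels quantified by LC/MS. Oral AUC and Cmax dose-normalized to 1 mg/kg. Means ± SD of three individual experiments.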

Data set [10] can be described thus: Terminal elimination half life in Sprague-Dawley rat at 1 mg/kg, iv by LC/MS analysis. More on the design: dose 1 mg/kg, route intravenous. The following applies: in vivo. Format: ADME, organism-based. The method in brief: as §5
Data set [11] deals with T2, Cytochrome P450 1A2 (Homo sapiens, UniProt P05177).
T2 sequence (P05177 whole entry): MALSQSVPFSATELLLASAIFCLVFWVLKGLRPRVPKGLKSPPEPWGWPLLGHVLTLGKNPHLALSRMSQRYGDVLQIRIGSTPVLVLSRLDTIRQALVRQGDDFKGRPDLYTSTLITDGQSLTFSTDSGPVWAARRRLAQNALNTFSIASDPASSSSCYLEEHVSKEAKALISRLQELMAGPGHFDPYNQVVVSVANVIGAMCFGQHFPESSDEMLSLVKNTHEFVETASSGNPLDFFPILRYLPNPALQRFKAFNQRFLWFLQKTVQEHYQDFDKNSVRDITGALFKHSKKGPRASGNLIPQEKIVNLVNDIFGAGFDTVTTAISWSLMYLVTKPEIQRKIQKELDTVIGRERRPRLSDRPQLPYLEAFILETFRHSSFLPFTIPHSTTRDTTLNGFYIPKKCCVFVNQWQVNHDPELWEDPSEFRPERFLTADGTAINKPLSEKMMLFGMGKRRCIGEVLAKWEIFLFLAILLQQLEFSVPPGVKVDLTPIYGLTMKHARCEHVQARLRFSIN
The data set can be described thus: Inhibition of CYP1A2 at 10 uM. It counts as ADME. In outline:
as §3

The target in data set [12] is T3, Cathepsin K (Rattus norvegicus, UniProt O35186).
T3 sequence (O35186 whole entry): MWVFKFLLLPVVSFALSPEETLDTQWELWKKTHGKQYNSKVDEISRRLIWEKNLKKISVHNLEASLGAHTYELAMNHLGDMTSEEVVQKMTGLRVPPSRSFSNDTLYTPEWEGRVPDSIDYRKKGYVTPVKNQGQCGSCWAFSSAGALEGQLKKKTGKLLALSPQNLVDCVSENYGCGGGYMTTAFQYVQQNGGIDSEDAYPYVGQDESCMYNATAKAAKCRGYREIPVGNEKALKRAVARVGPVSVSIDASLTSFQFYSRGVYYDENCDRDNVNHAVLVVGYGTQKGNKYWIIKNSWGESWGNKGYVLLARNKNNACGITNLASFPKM
Briefly: Inhibition of rat cathepsin K by fluorescence assay. In outline: as §2

The species named for data set [13] is Rattus norvegicus. The data set can be described thus: Selectivity for rat cathepsin S glycine 137 mutant over rat cathepsin B. The method in brief:
(§6)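 Recombinant rat cathepsins in a fluorescence assay with MCA substrates: Z-Leu-Leu-Arg-MCA for cathepsin S (137Gly form), Z-Phe-Arg-MCA for K and L, and Z-Arg-Arg-MCA for B. IC50 values were taken as means ± SD of three experiments, and selectivity was compared from the IC50 values against the S enzyme and each other cathepsin.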

The test system of data set [14] is Rattus norvegicus. The data set can be described thus: Reversal of neuropathic mechanical hyperalgesia in Wistar rat sciatic nerve ligation model assessed as paw withdrawal threshold at 30 mg/kg, po administered twice daily for 5 days after 3 hrs. It counts as functional. The method in brief: as §4
The species named for data set [15] is Rattus norvegicus. The data set can be described thus: Selectivity for rat cathepsin S glycine 137 mutant over rat cathepsin L. In outline: as §6
The nature of data set [16]: Bioavailability in Sprague-Dawley rat at 1 mg/kg, iv and 3 mg/kg, po by LC/MS analysis. Format: ADME, organism-based. The note with it: in vivo. The method in brief: as §5
Data set [17] deals with Cytochrome P450 3A4 (Homo sapiens, UniProt P08684). The data set can be described thus: Inhibition of CYP3A4 at 10 uM. It counts as ADME. The method in brief: as §3
Cytochrome P450 3A4, sequence (P08684 whole entry): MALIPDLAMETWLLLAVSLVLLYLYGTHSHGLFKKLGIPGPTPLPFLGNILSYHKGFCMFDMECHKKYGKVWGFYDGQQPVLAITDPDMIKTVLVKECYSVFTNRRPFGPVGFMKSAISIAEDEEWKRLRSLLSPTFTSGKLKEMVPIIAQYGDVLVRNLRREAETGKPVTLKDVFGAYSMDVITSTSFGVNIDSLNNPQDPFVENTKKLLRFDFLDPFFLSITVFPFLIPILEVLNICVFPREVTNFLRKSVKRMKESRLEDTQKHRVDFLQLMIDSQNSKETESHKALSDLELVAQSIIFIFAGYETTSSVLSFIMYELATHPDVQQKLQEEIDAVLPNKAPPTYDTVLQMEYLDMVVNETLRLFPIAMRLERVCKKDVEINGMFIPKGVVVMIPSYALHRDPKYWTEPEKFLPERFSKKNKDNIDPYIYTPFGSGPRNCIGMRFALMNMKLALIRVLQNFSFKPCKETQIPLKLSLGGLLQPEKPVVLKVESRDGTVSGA
The species named for data set [18] is Rattus norvegicus. The data set can be described thus: Selectivity for rat cathepsin S glycine 137 mutant over rat cathepsin K. In outline: as §6
In data set [19] the target is Cytochrome P450 2C9 (Homo sapiens, UniProt P11712). Briefly: Inhibition of CYP2C9 at 10 uM. Format: ADME. The method in brief:
as §3

Data set [20] is described as follows: Cmax in Sprague-Dawley rat at 3 mg/kg, po by LC/MS analysis. It counts as ADME, organism-based. Set-up: dose 3 mg/kg, route oral. The note with it: in vivo. The method in brief:
as §5

A short description of data set [21]: Inhibition of rat cathepsin S glycine 137 mutant by fluorescence assay. In outline: as §2
In data set [22] the target is Cytochrome P450 2C19 (Homo sapiens, UniProt P33261). Briefly: Inhibition of CYP2C19 at 10 uM. It counts as ADME. The method in brief:
as §3

The target of data set [23] is Cathepsin S (Mus musculus) (UniProt O70370). The data set can be described thus: Inhibition of cathepsin S-mediated proteolytic cleavage of MHC2 associated invariant chain in mouse splenocytes assessed as induction of accumulation of lip10. It counts as cell-based.
Data set [24] addresses T4, Procathepsin L (Rattus norvegicus, UniProt P07154).
T4 sequence (P07154 whole entry): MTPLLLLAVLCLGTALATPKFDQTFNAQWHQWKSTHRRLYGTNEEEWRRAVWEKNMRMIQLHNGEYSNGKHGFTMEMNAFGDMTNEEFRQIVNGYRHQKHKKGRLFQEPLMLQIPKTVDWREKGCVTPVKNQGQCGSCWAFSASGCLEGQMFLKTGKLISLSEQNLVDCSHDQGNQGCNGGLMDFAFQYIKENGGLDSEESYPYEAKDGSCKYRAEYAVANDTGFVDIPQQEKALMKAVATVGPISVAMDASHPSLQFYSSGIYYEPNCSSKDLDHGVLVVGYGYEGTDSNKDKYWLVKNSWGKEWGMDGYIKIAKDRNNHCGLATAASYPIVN
Briefly: Inhibition of rat cathepsin L by fluorescence assay. In outline:
as §2

A short description of data set [25]: Plasma clearance in Sprague-Dawley rat at 1 mg/kg, iv and 3 mg/kg, po by LC/MS analysis. Format: ADME, organism-based. The method in brief:
as §5

Procathepsin L (Homo sapiens, UniProt P07711), sequence (P07711 whole entry): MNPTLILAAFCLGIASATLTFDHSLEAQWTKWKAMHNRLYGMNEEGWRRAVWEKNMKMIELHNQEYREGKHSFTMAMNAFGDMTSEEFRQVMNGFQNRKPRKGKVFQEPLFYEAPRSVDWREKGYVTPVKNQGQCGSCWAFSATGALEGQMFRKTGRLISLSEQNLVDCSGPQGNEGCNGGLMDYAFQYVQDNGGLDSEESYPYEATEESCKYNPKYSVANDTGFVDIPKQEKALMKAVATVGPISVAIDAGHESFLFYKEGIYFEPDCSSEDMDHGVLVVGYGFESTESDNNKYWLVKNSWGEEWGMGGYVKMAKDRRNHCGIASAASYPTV
Cathepsin S (Homo sapiens, UniProt P25774), sequence (P25774 whole entry): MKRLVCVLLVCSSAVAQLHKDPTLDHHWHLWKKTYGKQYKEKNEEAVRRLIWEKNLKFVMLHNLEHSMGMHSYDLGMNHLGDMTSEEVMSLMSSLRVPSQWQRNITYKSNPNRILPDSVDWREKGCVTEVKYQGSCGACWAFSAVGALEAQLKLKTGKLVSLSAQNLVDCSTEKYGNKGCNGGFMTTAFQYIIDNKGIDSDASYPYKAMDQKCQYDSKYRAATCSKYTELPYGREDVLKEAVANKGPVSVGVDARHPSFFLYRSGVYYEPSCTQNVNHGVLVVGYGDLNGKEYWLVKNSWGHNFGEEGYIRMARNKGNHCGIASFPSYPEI
Cytochrome P450 2D6, sequence (P10635 whole entry): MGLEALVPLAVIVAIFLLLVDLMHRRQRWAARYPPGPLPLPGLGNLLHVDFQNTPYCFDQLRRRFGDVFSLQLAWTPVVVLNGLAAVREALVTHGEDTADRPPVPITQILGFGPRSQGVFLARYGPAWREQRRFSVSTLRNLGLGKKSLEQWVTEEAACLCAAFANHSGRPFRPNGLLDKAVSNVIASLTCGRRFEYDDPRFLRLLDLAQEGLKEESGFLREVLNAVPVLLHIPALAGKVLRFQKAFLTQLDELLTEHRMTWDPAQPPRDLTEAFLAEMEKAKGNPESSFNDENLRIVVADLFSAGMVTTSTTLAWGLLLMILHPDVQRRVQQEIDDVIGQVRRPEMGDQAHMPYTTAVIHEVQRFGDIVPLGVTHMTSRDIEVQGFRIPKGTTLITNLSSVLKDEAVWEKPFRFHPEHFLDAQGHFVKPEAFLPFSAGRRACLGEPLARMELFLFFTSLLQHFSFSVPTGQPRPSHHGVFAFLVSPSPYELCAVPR
Cytochrome P450 2C9, sequence (P11712 whole entry): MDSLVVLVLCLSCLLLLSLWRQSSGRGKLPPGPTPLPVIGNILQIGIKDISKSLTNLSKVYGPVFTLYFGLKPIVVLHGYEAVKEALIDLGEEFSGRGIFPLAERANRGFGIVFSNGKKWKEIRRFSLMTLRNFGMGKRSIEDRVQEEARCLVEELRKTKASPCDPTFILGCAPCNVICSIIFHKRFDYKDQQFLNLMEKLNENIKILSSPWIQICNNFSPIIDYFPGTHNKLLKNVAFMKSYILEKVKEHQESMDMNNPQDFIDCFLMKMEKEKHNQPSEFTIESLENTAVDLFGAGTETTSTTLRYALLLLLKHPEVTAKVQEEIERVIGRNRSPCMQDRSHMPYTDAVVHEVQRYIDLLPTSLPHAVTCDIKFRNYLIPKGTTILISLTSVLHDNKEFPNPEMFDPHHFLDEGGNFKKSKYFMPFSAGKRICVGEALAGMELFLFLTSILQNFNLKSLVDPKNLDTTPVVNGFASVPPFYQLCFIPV
Cytochrome P450 2C19, sequence (P33261 whole entry): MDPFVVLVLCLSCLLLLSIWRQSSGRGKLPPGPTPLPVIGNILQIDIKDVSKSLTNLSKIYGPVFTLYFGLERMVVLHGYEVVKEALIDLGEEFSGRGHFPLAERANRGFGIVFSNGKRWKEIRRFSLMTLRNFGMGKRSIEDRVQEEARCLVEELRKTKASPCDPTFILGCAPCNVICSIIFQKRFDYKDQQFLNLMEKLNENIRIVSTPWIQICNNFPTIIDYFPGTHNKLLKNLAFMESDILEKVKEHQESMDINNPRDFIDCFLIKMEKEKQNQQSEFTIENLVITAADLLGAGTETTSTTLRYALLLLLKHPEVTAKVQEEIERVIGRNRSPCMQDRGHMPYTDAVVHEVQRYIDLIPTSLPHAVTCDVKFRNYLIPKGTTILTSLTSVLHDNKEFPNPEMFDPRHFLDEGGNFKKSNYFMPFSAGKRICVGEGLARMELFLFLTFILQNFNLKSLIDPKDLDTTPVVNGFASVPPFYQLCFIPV

A word on the IC50: it is the midpoint of a concentration-inhibition curve. For `CC(=O)N1CCN(c2ccc(OCc3cc4cnc(C#N)nc4n3CCc3ccc(Cl)cc3)cc2)CC1`, the IC50 in data set [1] is 17 nM; in data set [2], over 1000 nM; in [3], over 1000 nM.

Turning to `CC(=O)N1CCN(c2ccc(OCc3cc4cnc(C#N)nc4n3CCC3CCCCCC3)cc2)CC1`, the IC50 was 50 nM in data set [1], over 2000 nM in data set [2] and over 2000 nM in data set [3].

Turning to `CC(=O)N1CCN(c2ccc(OCc3cc4cnc(C#N)nc4n3CCC3CCCC3)cc2)CC1`, the IC50 in data set [1] turned out to be 5 nM; in [2], 2300 nM; in [3] it was 79 nM.

As usually defined, the half-life is the time in which the quantity being followed falls by half. Low values mean rapid decline, high ones slow decline. In general, bioavailability refers to the share of a dose that reaches the circulation, judged against a reference dose that is usually intravenous. Read a high bioavailability as much systemic uptake. What is called Cmax is the maximum level reached in the sampled fluid or tissue. Regarding `CC(=O)N1CCN(c2ccc(OCc3cc4cnc(C#N)nc4n3CCC3CCCCC3)c(F)c2)CC1`, the IC50 in [1] is 18 nM; in data set [5], over 10000 nM; in data set [7], 14 nM; in data set [2] it was 6800 nM; in data set [12] it was over 10000 nM; in [3] it was 5900 nM. Also, the IC50 is 12 nM in [21] and over 10000 nM in data set [24]. The Activity result was “Non-toxic” in data set [4]; “Not Active” in data set [6]; 54% in data set [8]; “Not Active” in data set [11]; over 100 in data set [13]; 63% in [14]. Further, the Activity in data set [15] is over 100; in data set [17], “Not Active”; in data set [18] it was over 100; in data set [19] it was “Not Active”; in [22], “Not Active”; in [23], “Dose-dependent effect”. The Vd in data set [9] is 5.7 L/kg. The molecule further showed a half-life in data set [10] of 1.7 h. In data set [16], this molecule returned a bioavailability of 24%. The molecule also had a Cmax in [20] of 30 nM. In [25], this molecule gave a clearance of 45 mL/min/kg.

For the molecule `CC(=O)N1CCN(c2ccc(OCc3cc4cnc(C#N)nc4n3CCC3CCCCC3)cc2)CC1`, the IC50 is over 10000 nM in data set [5]; 10 nM in data set [7]; 5200 nM in [2]; over 10000 nM in data set [12]; 1650 nM in data set [3]; 10 nM in data set [21]. Further, the IC50 in data set [24] was over 10000 nM. Moreover, in data set [9], the Vd stood at 5.6 L/kg. The half-life in data set [10] is 1.1 h. The Activity in data set [13], in data set [15] and in data set [18] was over 100 in each case. Besides, in data set [16], the bioavailability was found to be 53%. This molecule also gave a Cmax in data set [20] of 61 nM. Besides, in data set [25], the clearance is 65 mL/min/kg.

For `CC(=O)N1CCN(c2ccc(OCc3cc4cnc(C#N)nc4n3CCC3CCCCC3)cc2F)CC1`, the half-maximal inhibitory concentration (IC50) in data set [1] was 9 nM; in data set [2], over 1000 nM; in data set [3] it was over 1000 nM.

On to `CC(=O)N1CCCN(c2ccc(OCc3cc4cnc(C#N)nc4n3CCC3CCCCC3)cc2)CC1`, for which the figures for the IC50 in [1], in data set [2] and in data set [3] were 11 nM, over 1000 nM and 290 nM, respectively.
